Data as given in ChEMBL document CHEMBL5705906 (Nat Commun, 2017).
The source made the active and inactive calls. The calls are words filed in the database; no cut-off is given here.

How the values were obtained:
[1] = tested on: BaF3; assay: Inhibition of EGFR-del19 mutant in mouse BaF3 cells assessed as inhibition of ERK phosphorylation at 10 to 1000 nM incubated for 6 hrs by Western blotting analysis; format: cell-based; conditions: dose 10-1000 nM
Summary of the method: (§1)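 Ba/F3 cells carrying the stated EGFR mutant were made IL-3-independent after 1 week of 7 µM blasticidin selection. They were grown in low-glucose DMEM with 10% FBS and exposed to inhibitor for 6 h. Cells were washed in cold PBS, lysed in SDS buffer (100 mM Tris, 1% SDS, 10% glycerol) and boiled 5 min. Protein was measured by BCA, run on SDS-PAGE, transferred to PVDF, blocked in 5% BSA or milk/TBS-T, and immunoblotted.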

[2] = tested on: BaF3; assay: Inhibition of EGFR-del19 mutant in mouse BaF3 cells assessed as inhibition of S6 phosphorylation at 10 to 1000 nM incubated for 6 hrs by Western blotting analysis; format: cell-based; conditions: dose 10-1000 nM; summary of the method: as §1
[3] = tested on: BaF3; assay: Inhibition of EGFR-T790M/del19 mutant in mouse BaF3 cells assessed as inhibition of S6 phosphorylation at 10 to 1000 nM incubated for 6 hrs by Western blotting analysis; format: cell-based; conditions: dose 10-1000 nM; summary of the method: as §1
[4] = tested on: BaF3; format: cell-based; conditions: Mus musculus, dose 10-1000 nM, time 6.0 hrs
[5] = tested on: BaF3; assay: Inhibition of EGFR-C797S/T790M/L858R mutant in mouse BaF3 cells assessed as inhibition of EGFR phosphorylation at 10 to 1000 nM incubated for 6 hrs by Western blotting analysis; format: cell-based; conditions: dose 10-1000 nM
Summary of the method: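 Ba/F3 cells expressing EGFR-L858R-series mutants treated with inhibitors for 6 h. SDS lysates quantified by BCA, run on SDS-PAGE and blotted to PVDF. Probed for phospho-EGFR (Tyr1068), total EGFR and downstream phospho-proteins.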

[6] = tested on: A-431; assay: Anticancer activity against human A-431 cells assessed as reduction in cell viability at IC50 concentration incubated for 72 hrs by CellTiter-Glo assay; format: functional, cell-based
Summary of the method: (§2)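 Three-day CellTiter-Glo viability assay. Cells exposed to compound across a 10-dose range of 0.3 nM to 10 µM for 72 h. IC50 from nonlinear sigmoidal dose-response fit.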

[7] = tested on: NCI-H460; assay: Anticancer activity against human NCI-H460 cells assessed as reduction in cell viability at IC50 concentration incubated for 72 hrs by CellTiter-Glo assay; format: functional, cell-based; summary of the method: as §2
[8] = tested on: PC-9; assay: Anti-tumor activity against EGFR T790M/del19 mutant expressing gefitinib-resistant human PC-9 cells xenografted in Balb-c nu/nu mouse assessed as prolonged survival at 75 mg/kg, po administered for 42 days; format: functional, organism-based; conditions: time 42.0 day
[9] = Cytotoxicity against mouse Ba/F3 EGFR-Del19/T790M/C797S cells assessed as inhibition of cell viability by measuring fold change at 30 nM incubated for 72 hrs in presence of cetuximab by CellTiter-Glo assay relative to brigatinib alone; format: functional
[10] = tested on: PC-9; assay: Anti-tumor activity against human PC-9 cells expressing EGFR-C797S/T790M/del19 mutant xenografted in Balb-c nu/nu mouse assessed as decreased tumor growth at 75 mg/kg, po administered for 60 days and measured twice weekly in presence of panitumumab; format: functional, organism-based; conditions: time 60.0 day
Summary of the method: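 PC9 EGFR-C797S/T790M/del19 xenografts in Balb-c nu/nu mice, randomized at ~200 mm³. […] Tumour volume 0.5×length×width² measured twice weekly. Survival by Kaplan-Meier. N = 6. Mann-Whitney U test at days 16 and 23.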

[11] = tested on: MGH121; assay: Anti-tumor activity against human MGH121 cells expressing EGFR-C797S/T790M/del19 mutant xenografted in SCID-beige mouse assessed as tumor shrinkage at 75 mg/kg, po administered for 40 days and measured twice weekly in presence of cetuximab; format: functional, organism-based; conditions: time 40.0 day
Summary of the method: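 MGH121-res2 cells (EGFR-C797S/T790M/del19) implanted s.c. in SCID-beige mice. Randomized at mean tumour ~200 mm³. […] Tumour volume 0.5×length×width² and body weight measured twice weekly. N = 6, mean ± s.d. Mann-Whitney U test on day 42.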

[12] = Toxicity against Balb-c nu/nu mouse xenografted with human PC-9 cells expressing EGFR-C797S/T790M/del19 mutant assessed as change in body weight at 75 mg/kg, po administered for 15 days and measured twice weekly; format: organism-based; conditions: in vivo, 360 h, time 15 day
Summary of the method: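 PC9 triple-mutant cells (6×10^6 in 100 µl 1:2 Matrigel) were implanted subcutaneously in Balb-c nu/nu mice. At a mean tumour volume of ~200 mm³, mice were randomized, excluding the top and bottom 5% by tumour size. […] Body weight was recorded twice weekly, n=6 per group, and tumours were resected on treatment day 15.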

[13] = tested on: BaF3; conditions: Mus musculus, dose 10-1000 nM
[14] = tested on: BaF3; conditions: Mus musculus, dose 10-1000 nM, time 6.0 hrs
[15] = tested on: BaF3; conditions: Mus musculus, dose 10-1000 nM, time 6.0 hrs; remark: listed apart in the source
[16] = tested on: Epidermal growth factor receptor (Homo sapiens), P00533 [UNDEFINED MUTATION]; conditions: PC-9, dose 10-1000 nM
Epidermal growth factor receptor (Homo sapiens), P00533 [UNDEFINED MUTATION], sequence (P00533 whole entry, looked up, change not shown): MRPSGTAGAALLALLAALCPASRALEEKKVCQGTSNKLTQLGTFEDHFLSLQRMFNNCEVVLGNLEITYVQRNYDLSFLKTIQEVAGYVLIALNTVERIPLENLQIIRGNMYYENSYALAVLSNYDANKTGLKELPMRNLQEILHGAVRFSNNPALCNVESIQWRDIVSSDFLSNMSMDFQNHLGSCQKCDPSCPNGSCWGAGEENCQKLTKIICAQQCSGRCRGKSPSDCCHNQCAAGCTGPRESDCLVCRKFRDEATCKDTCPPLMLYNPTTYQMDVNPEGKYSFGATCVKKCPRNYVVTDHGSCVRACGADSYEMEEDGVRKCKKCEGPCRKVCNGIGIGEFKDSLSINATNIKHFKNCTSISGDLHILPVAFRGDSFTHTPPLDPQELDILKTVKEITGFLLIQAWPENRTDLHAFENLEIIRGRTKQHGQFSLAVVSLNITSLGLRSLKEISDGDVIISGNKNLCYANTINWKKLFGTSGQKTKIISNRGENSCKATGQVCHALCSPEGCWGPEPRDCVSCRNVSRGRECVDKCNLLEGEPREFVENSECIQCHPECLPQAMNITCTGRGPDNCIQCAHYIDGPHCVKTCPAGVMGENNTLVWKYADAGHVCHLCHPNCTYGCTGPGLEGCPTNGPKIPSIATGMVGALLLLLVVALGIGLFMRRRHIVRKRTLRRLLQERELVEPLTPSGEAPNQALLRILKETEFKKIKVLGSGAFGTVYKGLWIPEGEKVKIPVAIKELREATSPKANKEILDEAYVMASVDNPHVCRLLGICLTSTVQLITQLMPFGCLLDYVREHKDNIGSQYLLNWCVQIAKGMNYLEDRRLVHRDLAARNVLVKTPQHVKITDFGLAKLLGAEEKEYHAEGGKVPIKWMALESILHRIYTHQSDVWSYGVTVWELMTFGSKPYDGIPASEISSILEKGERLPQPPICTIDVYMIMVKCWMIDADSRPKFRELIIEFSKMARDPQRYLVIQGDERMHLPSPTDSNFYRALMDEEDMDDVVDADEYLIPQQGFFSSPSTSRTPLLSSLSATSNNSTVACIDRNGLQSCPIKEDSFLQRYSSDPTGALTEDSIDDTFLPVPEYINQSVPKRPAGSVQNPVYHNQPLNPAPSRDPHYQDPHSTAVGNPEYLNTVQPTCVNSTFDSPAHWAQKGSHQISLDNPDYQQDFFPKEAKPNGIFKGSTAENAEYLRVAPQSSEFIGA

[17] = tested on: Epidermal growth factor receptor (Homo sapiens), P00533 [UNDEFINED MUTATION]; conditions: PC-9, dose 10-1000 nM; remark: listed apart in the source
[18] = tested on: Epidermal growth factor receptor (Homo sapiens), P00533 [UNDEFINED MUTATION]; conditions: MGH121, dose 10-1000 nM
[19] = tested on: Epidermal growth factor receptor (Homo sapiens), P00533 [UNDEFINED MUTATION]; conditions: MGH121, dose 10-1000 nM; remark: listed apart in the source
[20] = tested on: Epidermal growth factor receptor (Homo sapiens), P00533 [UNDEFINED MUTATION]; conditions: PC-9, dose 10-1000 nM; remark: listed apart in the source
[21] = tested on: PC-9; conditions: Homo sapiens, dose 75.0 mg/kg, route po, time 15.0 day
[22] = tested on: PC-9; conditions: Homo sapiens, dose 75.0 mg/kg, route po, time 15.0 day; remark: listed apart in the source
[23] = tested on: BaF3; conditions: Mus musculus, dose 30-1000 nM, time 6.0 hrs
[24] = tested on: BaF3; conditions: Mus musculus, dose 30-1000 nM, time 6.0 hrs; remark: listed apart in the source
[25] = tested on: Epidermal growth factor receptor (Homo sapiens), P00533 [UNDEFINED MUTATION]; conditions: PC-9, dose 500.0 nM, time 6-48 hrs, TDE = time-dependent effect
[26] = tested on: Epidermal growth factor receptor (Homo sapiens), P00533 [UNDEFINED MUTATION]; conditions: PC-9, dose 500.0 nM, time 48.0 hrs
[27] = tested on: Epidermal growth factor receptor (Homo sapiens), P00533 [UNDEFINED MUTATION]; conditions: PC-9, dose 500.0 nM, time 48.0 hrs; remark: listed apart in the source
[28] = tested on: Epidermal growth factor receptor (Homo sapiens), P00533 [UNDEFINED MUTATION]; conditions: PC-9, dose 500.0 nM, time 48.0 hrs; remark: listed apart in the source

inhibition [16]: Active
inhibition [17]: Active
inhibition [18]: Active
inhibition [19]: Active
inhibition [20]: Active
inhibition [25]: Tde
inhibition [26]: Active
inhibition [27]: Active
inhibition [28]: Active
Structure (SMILES): COc1cc(N2CCC(N3CCN(C)CC3)CC2)ccc1Nc1ncc(Cl)c(Nc2ccccc2P(C)(C)=O)n1 [BRIGATINIB]
inhibition [1]: Active
inhibition [2]: Active
inhibition [3]: Active
inhibition [4]: Active
inhibition [5]: Active
Activity [6]: Active
Activity [7]: Active
Activity [8]: Active
fold change (FC) [9]: ~3
Activity [10]: Active
Activity [11]: Active
Activity [12]: Non-Toxic
inhibition [13]: Dose-Dependent Effect
inhibition [14]: Active
inhibition [15]: Active
inhibition [21]: Active
inhibition [22]: Active
inhibition [23]: Active
inhibition [24]: Active
